Results published in article PMC3993921 (Inorganic Chemistry, 2014).
Entries after “also recorded” stand apart in the source; their conditions may differ.

Key:
[1] = test system: unstimulated normal cells (resting lymphocytes, PBMC); experiment: Growth inhibition of normal cells: resting lymphocytes; assay type: cell-based; conditions: read-out: lymph (resting) IC50; resting human lymphocytes (PBMC), MTT, 3 d
How it was run: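 Human lymphocytes (PBMCs) from preservative-free heparinised peripheral blood, left unstimulated (no PHA-P), run like the HeLa MTT assay: 1 × 10^4 cells/well, test compound 0–100 μM, but exposure 3 d. Freshly prepared MTT (5 mg/mL) added for 4 h; absorbance at 570 nm (reference 630 nm). Triplicate; IC50 as 50% growth inhibition.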

[2] = test system: human cervical epitheloid carcinoma (HeLa) cells; experiment: Growth inhibition of HeLa cells; assay type: cell-based; conditions: read-out: HeLa IC50, MTT after 7 d, triplicate
How it was run: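 Seeded at 1 × 10^4 cells/well, 1 h, then test compound 0–100 μM for 7 d. Freshly prepared MTT (5 mg/mL) added for 4 h, absorbance read at 570 nm (reference 630 nm). Triplicate, averaged; IC50 = 50% growth inhibition.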

stability in solution = assay type: physicochemical; conditions: in solution (dichloromethane for 4)
RPMI-8226 = experiment: DTP 60-cell-line panel: RPMI-8226; assay type: cell-based; conditions: leukemia RPMI-8226, Tables 3, 4
UACC-62 = experiment: DTP 60-cell-line panel: UACC-62; assay type: cell-based; conditions: melanoma UACC-62
A549/ATCC = experiment: DTP 60-cell-line panel: A549/ATCC; assay type: cell-based; conditions: nonsmall cell lung A549/ATCC, Tables 3, 4
[3] = in vivo hollow fiber studies
RXF393 = experiment: DTP 60-cell-line panel: RXF393; assay type: cell-based; conditions: renal RXF393, Table 3
leukemia SR cell line = experiment: DTP 60-cell-line panel: SR; assay type: cell-based
[4] = test system: panel of 60 cancer cell lines; experiment: DTP; assay type: cell-based; conditions: for TGI range / TGI Δ: 60 cell lines (log scale)
OVCAR-3 = experiment: DTP 60-cell-line panel: OVCAR-3; assay type: cell-based; conditions: ovarian OVCAR-3, Table 3
COLO 205 = experiment: DTP 60-cell-line panel: COLO 205; assay type: cell-based; conditions: colon COLO205
KM12 = experiment: DTP 60-cell-line panel: KM12; assay type: cell-based; conditions: colon KM12; Table 3
IGROV ovarian cell line = conditions: cited from earlier work

With `S=C([S][Au][PH](c1ccccc1)(c1ccccc1)c1ccccc1)n1cccn1` [Compound 1, Pyrazolyl-1-dithiocarbamato-triphenylphosphinogold(I)] as the compound, how does the IC50 [1] read?
Its IC50 is 9.05 ± 3.5 µM.

And the IC50 [2]?
The IC50 was 2.56 ± 0.12 µM.

Which IC50 [1] does the source give for `Cc1cc(C)n(C(=S)[S][Au-][P+](c2ccccc2)(c2ccccc2)c2ccccc2)n1` [Compound 2, 3,5-dimethylpyrazolyl-1-dithiocarbamato-triphenylphosphinogold(I)] here?
Its IC50 is 9.53 ± 3.18 µM.

What about the IC50 [2] of the same compound?
The IC50 was 2.63 ± 0.1 µM.

For `S=C([S][Au][PH](c1ccccc1)(c1ccccc1)c1ccccc1)n1ncc2ccccc21` [Compound 3, Indazolyl-1-dithiocarbamato-triphenylphosphinogold(I)], which IC50 [1] is on record?
Its IC50 is 14 ± 10.5 µM.

And the IC50 [2]?
Its IC50 is 2.56 ± 0.17 µM.

Which stability in solution (stability in solution) does the source give for `S=C([S][Au][PH](CC[PH]([Au][S]C(=S)n1cccn1)(c1ccccc1)c1ccccc1)(c1ccccc1)c1ccccc1)n1cccn1` [Compound 4, Bis-(pyrazolyl-1-dithiocarbamato)-bis-(diphenylphosphino)ethane Dinuclear Gold(I)] here?
Its stability in solution is “readily transforming to the Au18 cluster”.

What does the source list for `S=C([S][Au][PH](CCC[PH]([Au][S]C(=S)n1cccn1)(c1ccccc1)c1ccccc1)(c1ccccc1)c1ccccc1)n1cccn1` [Compound 7, Bis(pyrazol-1-yldithiocarbamato)-bis-(diphenylphosphino)propane Dinuclear Gold(I)]?
IC50 [1]: 7.05 ± 2.02 µM; IC50 [2]: 3.07 ± 0.48 µM

Which results are given for `Cc1cc(C)n(C(=S)[S][Au-][P+](CCC[P+]([Au-][S]C(=S)n2nc(C)cc2C)(c2ccccc2)c2ccccc2)(c2ccccc2)c2ccccc2)n1` [Compound 8, Bis(3,5-dimethylpyrazol-1-yldithiocarbamato)-bis-(diphenylphosphino)propane Dinuclear Gold(I)]?
IC50 [1]: 6.13 ± 2.92 µM; IC50 [2]: 6.96 ± 0.51 µM

With `S=C([S][Au-][P+](CCC[P+]([Au-][S]C(=S)n1ncc2ccccc21)(c1ccccc1)c1ccccc1)(c1ccccc1)c1ccccc1)n1ncc2ccccc21` [Compound 9, Bis(indazol-1-yldithiocarbamato)-bis-(diphenylphosphino)propane Dinuclear Gold(I)] as the compound, how does the IC50 [1] read?
The IC50 was 18.5 ± 3.88 µM.

And the IC50 [2]?
The IC50 was 3.38 ± 0.3 µM.

Which results are given for `S=C([S][Au-][P+](CCCCCC[P+]([Au-][S]C(=S)n1cccn1)(c1ccccc1)c1ccccc1)(c1ccccc1)c1ccccc1)n1cccn1` [Compound 10, Dinuclear Bis(pyrazol-1-yldithiocarbamato)-bis-(diphenylphosphino)hexane Gold(I)]?
GI50 (RPMI-8226): 0.19 µM; TGI (RPMI-8226): 0.53 µM; CC50 (RPMI-8226; read-out: LC50): > 100 µM; TGI (UACC-62; Table 3): >100 µM; GI50 (UACC-62; Tables 3, 4): 0.38 µM; CC50 (UACC-62; read-out: LC50, Tables 3, 4): > 100 µM; GI50 (A549/ATCC): 0.38 µM; TGI (A549/ATCC): >100 µM; CC50 (A549/ATCC; read-out: LC50): > 100 µM; activity in vivo [3]: not so great; CC50 (RXF393; read-out: LC50): > 100 µM; GI50 (RXF393): 0.45 µM; GI50 (leukemia SR cell line; Tables 3, 4): 0.19 µM; TGI (leukemia SR cell line; Tables 3, 4): 2.41 µM; CC50 (leukemia SR cell line; read-out: LC50, Tables 3, 4): > 100 µM; IC50 [1]: 18.9 ± 5.66 µM; TGI range [4]: 2.28; TGI Δ [4]: 1.92; GI50 (OVCAR-3): 0.7 µM; TGI (OVCAR-3): 14.20 µM; CC50 (OVCAR-3; read-out: LC50): > 100 µM; TGI (COLO 205; Table 3): >100 µM; GI50 (COLO 205; Tables 3, 4): 0.31 µM; CC50 (COLO 205; read-out: LC50, Tables 3, 4): > 100 µM; IC50 [2]: 0.51 ± 0.08 µM; GI50 (KM12): 0.43 µM; TGI (KM12): 1.73 µM

What does the source list for `Cc1cc(C)n(C(=S)[S][Au][PH](CCCCCC[PH]([Au][S]C(=S)n2nc(C)cc2C)(c2ccccc2)c2ccccc2)(c2ccccc2)c2ccccc2)n1` [Compound 11, Dinuclear Bis(3,5-dimethylpyrazol-1-yldithiocarbamato)-bis-(diphenylphosphino)hexane Gold(I)]?
activity in vivo [3]: could not be delivered to the targets; also recorded: not so great; IC50 [1]: 18.2 ± 15.9 µM; TGI range [4]: 2.38; TGI Δ [4]: 1.87; GI50 MG-MID ([4]; median over 60 cell lines (log scale)): –6.25; IC50 [2]: 0.14 ± 0.01 µM

Which IC50 [1] does the source give for `S=C([S][Au-][P+](CCCCCC[P+]([Au-][S]C(=S)n1ncc2ccccc21)(c1ccccc1)c1ccccc1)(c1ccccc1)c1ccccc1)n1ncc2ccccc21` [Compound 12, Dinuclear Bis(indazol-1-yldithiocarbamato)-bis-(diphenylphosphino)hexane Gold(I)] here?
The IC50 was 37.7 ± 12.6 µM.

And the IC50 [2]?
Its IC50 is 4.04 ± 0.49 µM.

With `CCN(CC)C(=S)[S][Au][PH](CC)(CC)CC` [[(Et3P)Au(S2CNEt2)]] as the compound, how does the ID50 (IGROV ovarian cell line) read?
The ID50 was 0.012 µg/mL.

Which IC50 [2] does the source give for `N.N.[Cl][Pt][Cl]` [cis-platin, reference compound] here?
Its IC50 is 0.45 ± 0.09 µM.
